Measured values from ChEMBL document CHEMBL1629608, “Variations in amino acid composition of antisense peptide-phosphorodiamidate morpholino oligomer affect potency against Escherichia coli in vitro and in vivo” (Antimicrob Agents Chemother, 2009).
Converted amounts (≈) assume the structure as drawn. The source made the active and inactive calls. The rule behind the calls is not given here.

Key:
[1] = Toxicity in Escherichia coli K-12 W3110 infected ip dosed mouse; type: organism-based; details: in vivo
Method in brief: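 E. coli K-12 W3110 was grown in LB broth for the inoculum and injected intraperitoneally into groups of 3–7 mice. Conjugates were given ip at 15 min and 12 h postinfection (10–300 μg per dose), with water or scrambled-sequence conjugate as controls. Blood drawn at 2, 6, 12, 24 and 48 h was diluted and plated on LB for CFU counts. Survival was followed by Kaplan-Meier, and log CFU was compared by ANOVA with Tukey-Kramer.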

[2] = test system: Rattus norvegicus; assay: Toxicity in rat at 150 mg/kg, ip; details: in vivo
[3] = test system: Escherichia coli; assay: Antibacterial activity against Escherichia coli K-12 W3110 infected in mouse assessed as reduction of bacterial level in blood at 300 ug, ip administered 15 mins and 12 hrs postinfection measured after 6 hrs post dose relative to control; type: functional, K-12 substr. W3110
Method in brief: (§1)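 Mice in groups of 3–7 were infected intraperitoneally with E. coli W3110 from an LB culture. They were dosed ip with 10–300 μg per dose at 15 min and 12 h postinfection. Controls were water or scrambled-sequence PPMO. Blood was taken at 2, 6, 12, 24 and 48 h, diluted and plated on LB for CFU/ml. Log CFU was compared by one-way ANOVA with Tukey-Kramer; mean ± SD.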

[4] = test system: Escherichia coli; assay: Antibacterial activity against Escherichia coli K-12 W3110 infected in mouse assessed as reduction of bacterial level in blood at 300 ug, ip administered 15 mins and 12 hrs postinfection measured after 2 hrs post dose relative to control; type: functional, K-12 substr. W3110; method in brief: as §1
[5] = test system: Escherichia coli; assay: Antibacterial activity against Escherichia coli K-12 W3110 by microdilution method; type: functional; details: K-12 substr. W3110
[6] = test system: Escherichia coli; assay: Antibacterial activity against Escherichia coli K-12 W3110 infected in mouse assessed as reduction of bacterial level in blood at 10 to 30 ug, ip administered 15 mins and 12 hrs postinfection measured after 2 hrs post dose relative to control; type: functional, organism-based; details: K-12 substr. W3110; method in brief: as §1
[7] = test system: Escherichia coli; assay: Antibacterial activity against Escherichia coli K-12 W3110 infected in ip dosed mouse assessed as reduction of bacterial level in blood administered 15 mins and 12 hrs postinfection; type: functional; details: K-12 substr. W3110, Blood; method in brief: as §1
[8] = test system: Mus musculus; assay: Toxicity in Escherichia coli K-12 W3110 infected mouse at 15 mg/kg, ip; type: organism-based; set-up: dose 15 mg/kg, route intraperitoneal; details: in vivo
Method in brief: (§2)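 Mice in groups of 3–7 were infected intraperitoneally with E. coli W3110 from an LB culture. They were treated ip at 15 min and 12 h postinfection with 10, 30, 100 or 300 μg per dose; 300 μg is noted as ~15 mg/kg. Controls were water or scrambled-sequence PPMO. Survival was followed to 48 h and analysed by the Kaplan-Meier method.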

[9] = Therapeutic index, ratio of LD50 for Escherichia coli K-12 W3110 infected mouse to ED50 for Escherichia coli K-12 W3110; details: read-out: Ratio LD50/ED50
[10] = test system: Escherichia coli; assay: Antibacterial activity against Escherichia coli K-12 W3110 infected in mouse assessed as reduction of bacterial level in blood at 100 ug, ip administered 15 mins and 12 hrs postinfection measured after 2 hrs post dose relative to control; type: functional, organism-based; details: K-12 substr. W3110; method in brief: as §1
[11] = test system: Escherichia coli; assay: Antibacterial activity against Escherichia coli K-12 W3110 infected in mouse assessed as reduction of bacterial level in blood at 300 ug, ip administered 15 mins and 12 hrs postinfection measured after 12 hrs post dose relative to control; type: functional, K-12 substr. W3110; method in brief: as §1
[12] = test system: Escherichia coli; assay: Antibacterial activity against Escherichia coli K-12 W3110 infected in mouse assessed as increase of mouse survival at 30 ug, ip administered 15 mins and 12 hrs postinfection; type: functional, organism-based; details: K-12 substr. W3110; method in brief: as §2
[13] = test system: Escherichia coli; assay: Antibacterial activity against Escherichia coli K-12 W3110 infected in mouse assessed as reduction of bacterial level in blood at 30 to 300 ug, ip administered 15 mins and 12 hrs postinfection measured after 2 hrs post dose relative to control; type: functional, organism-based; details: K-12 substr. W3110; method in brief: as §1
[14] = test system: Escherichia coli; assay: Antibacterial activity against Escherichia coli K-12 W3110 infected in mouse assessed as reduction of bacterial level in blood at 100 to 300 ug, ip administered 15 mins and 12 hrs postinfection; type: functional, K-12 substr. W3110; method in brief: as §1
[15] = test system: Escherichia coli; assay: Antibacterial activity against Escherichia coli K-12 W3110 infected in mouse assessed as reduction of bacterial level in blood at 30 ug, ip administered 15 mins and 12 hrs postinfection measured after 2 hrs post dose relative to control; type: functional, K-12 substr. W3110; set-up: scale not given: the % may be the effect or the level left; method in brief: as §1
[16] = test system: Escherichia coli; assay: Antibacterial activity against Escherichia coli K-12 W3110 infected in mouse assessed as increase of mouse survival at 300 ug, ip administered 15 mins and 12 hrs postinfection; type: functional, organism-based; details: K-12 substr. W3110; method in brief: as §2
[17] = test system: Escherichia coli; assay: Antibacterial activity against Escherichia coli K-12 W3110 infected in mouse assessed as increase of mouse survival at 100 ug, ip administered 15 mins and 12 hrs postinfection; type: functional, organism-based; details: K-12 substr. W3110; method in brief: as §2
[18] = test system: Escherichia coli; assay: Antibacterial activity against Escherichia coli K-12 W3110 infected in mouse assessed as increase of mouse survival at 10 ug, ip administered 15 mins and 12 hrs postinfection; type: functional, organism-based; details: K-12 substr. W3110; method in brief: as §2

| SMILES | LD50 [1] [mg/kg] | Activity [2] | log10cfu [3] | log10cfu [4] | MIC [5] [µM] | Activity [6] | ED50 [7] [mg/kg] | Activity [8] | selectivity ratio [9] | Activity [10] | log10cfu [11] | Activity [12] | Activity [13] | log10cfu [14] | Activity [15] [%] | Activity [16] | Activity [17] | Activity [18] |
| --- | --- | --- | --- | --- | --- | --- | --- | --- | --- | --- | --- | --- | --- | --- | --- | --- | --- | --- |
| Cc1cn([C@H]2CNC[C@@H](COP(=O)(N(C)C)N3C[C@@H](COP(=O)(N(C)C)N4C[C@@H](COP(=O)(N(C)C)N5C[C@@H](COP(=O)(N(C)C)N6C[C@@H](COP(=O)(N(C)C)N7C[C@@H](COP(=O)(N(C)C)N8C[C@@H](COP(=O)(N(C)C)N9C[C@@H](COP(=O)(N(C)C)N%10C[C@@H](COP(=O)(N(C)C)N%11C[C@@H](COP(=O)(N(C)C)N%12C[C@@H](COP(=O)(N(C)C)N%13CCN(C(=O)CCNC(=O)CCCCCNC(=O)[C@H](CCCNC(=N)N)NC(=O)[C@H](Cc%14ccccc%14)NC(=O)[C@H](CCCNC(=N)N)NC(=O)[C@H](CCCNC(=N)N)NC(=O)NC(=O)[C@H](Cc%14ccccc%14)NC(=O)[C@H](CCCNC(=N)N)NC(=O)[C@H](CCCNC(=N)N)NC(=O)NC(=O)[C@H](Cc%14ccccc%14)NC(=O)[C@H](CCCNC(=N)N)NC(=O)[C@H](CCCNC(=N)N)NC(=O)NC(=O)[C@H](Cc%14ccccc%14)NC(=O)[C@@H](N)CCCNC(=N)N)CC%13)O[C@@H](n%13cc(C)c(=O)[nH]c%13=O)C%12)O[C@@H](n%12ccc(N)nc%12=O)C%11)O[C@@H](n%11cc(C)c(=O)[nH]c%11=O)C%10)O[C@@H](n%10ccc(N)nc%10=O)C9)O[C@@H](n9cnc%10c(N)ncnc%109)C8)O[C@@H](n8cnc9c(=O)[nH]c(N)nc98)C7)O[C@@H](n7cnc8c(N)ncnc87)C6)O[C@@H](n6cc(C)c(=O)[nH]c6=O)C5)O[C@@H](n5cnc6c(=O)[nH]c(N)nc65)C4)O[C@@H](n4cnc5c(=O)[nH]c(N)nc54)C3)O2)c(=O)[nH]c1=O (stereo not given in full) | 210 | Toxic |  |  |  |  |  |  |  |  |  |  |  |  |  |  |  |  |
| Cc1cn([C@H]2CN(P(=O)(OC[C@@H]3CN(P(=O)(OC[C@@H]4CN(P(=O)(OC[C@@H]5CN(P(=O)(OC[C@@H]6CN(P(=O)(OC[C@@H]7CN(P(=O)(OC[C@@H]8CN(P(=O)(OC[C@@H]9CN(P(=O)(OC[C@@H]%10CNC[C@H](n%11cnc%12c(=O)[nH]c(N)nc%12%11)O%10)N(C)C)C[C@H](n%10cc(C)c(=O)[nH]c%10=O)O9)N(C)C)C[C@H](n9cnc%10c(=O)[nH]c(N)nc%109)O8)N(C)C)C[C@H](n8cnc9c(N)ncnc98)O7)N(C)C)C[C@H](n7cc(C)c(=O)[nH]c7=O)O6)N(C)C)C[C@H](n6cnc7c(N)ncnc76)O5)N(C)C)C[C@H](n5cnc6c(=O)[nH]c(N)nc65)O4)N(C)C)C[C@H](n4ccc(N)nc4=O)O3)N(C)C)C[C@@H](COP(=O)(N(C)C)N3C[C@@H](COP(=O)(N(C)C)N4C[C@@H](COP(=O)(N(C)C)N5CCN(C(=O)CCNC(=O)CCCCCNC(=O)[C@H](CCCNC(=N)N)NC(=O)[C@H](Cc6ccccc6)NC(=O)[C@H](CCCNC(=N)N)NC(=O)[C@H](CCCNC(=N)N)NC(=O)NC(=O)[C@H](Cc6ccccc6)NC(=O)[C@H](CCCNC(=N)N)NC(=O)[C@H](CCCNC(=N)N)NC(=O)NC(=O)[C@H](Cc6ccccc6)NC(=O)[C@H](CCCNC(=N)N)NC(=O)[C@H](CCCNC(=N)N)NC(=O)NC(=O)[C@H](Cc6ccccc6)NC(=O)[C@@H](N)CCCNC(=N)N)CC5)O[C@@H](n5ccc(N)nc5=O)C4)O[C@@H](n4cc(C)c(=O)[nH]c4=O)C3)O2)c(=O)[nH]c1=O (stereo not given in full) | 300 |  | 2 | 2 | 0.625 (≈ 3.71 µg/mL) | inactive | 1.5 | Non-toxic | 200 | Active | 2 |  |  |  |  |  |  |  |
| Cc1cn([C@H]2CN(P(=O)(OC[C@@H]3CN(P(=O)(OC[C@@H]4CN(P(=O)(OC[C@@H]5CN(P(=O)(OC[C@@H]6CN(P(=O)(OC[C@@H]7CN(P(=O)(OC[C@@H]8CN(P(=O)(OC[C@@H]9CN(P(=O)(OC[C@@H]%10CNC[C@H](n%11cnc%12c(=O)[nH]c(N)nc%12%11)O%10)N(C)C)C[C@H](n%10cc(C)c(=O)[nH]c%10=O)O9)N(C)C)C[C@H](n9cnc%10c(=O)[nH]c(N)nc%109)O8)N(C)C)C[C@H](n8cnc9c(N)ncnc98)O7)N(C)C)C[C@H](n7cc(C)c(=O)[nH]c7=O)O6)N(C)C)C[C@H](n6cnc7c(N)ncnc76)O5)N(C)C)C[C@H](n5cnc6c(=O)[nH]c(N)nc65)O4)N(C)C)C[C@H](n4ccc(N)nc4=O)O3)N(C)C)C[C@@H](COP(=O)(N(C)C)N3C[C@@H](COP(=O)(N(C)C)N4C[C@@H](COP(=O)(N(C)C)N5CCN(C(=O)CCNC(=O)CCCCCNC(=O)[C@H](CCCNC(=N)N)NC(=O)CCCCCNC(=O)[C@H](CCCNC(=N)N)NC(=O)CCCCCNC(=O)[C@H](CCCNC(=N)N)NC(=O)CCCCCNC(=O)[C@H](CCCNC(=N)N)NC(=O)CCCCCNC(=O)[C@H](CCCNC(=N)N)NC(=O)CCCCCNC(=O)[C@@H](N)CCCNC(=N)N)CC5)O[C@@H](n5ccc(N)nc5=O)C4)O[C@@H](n4cc(C)c(=O)[nH]c4=O)C3)O2)c(=O)[nH]c1=O (stereo not given in full) |  |  |  |  | 1.25 (≈ 6.84 µg/mL) |  |  |  |  |  |  | inactive | Active | 3 | 88 | inactive | Active | inactive |
